An excerpt weighted towards active compounds, which were near 1.8% of everything screened.
NPY-Y1 antag: antagonists of human neuropeptide Y receptor Y1 | HEK293-CNG Y1 cells, membrane potential fluorescence; NPY at EC95, then isoproterenol | inhibition, % at 3.6 µM | 1% of 200,000 active;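 active means inhibition above the campaign mean inhibition of all tested compounds plus 3 SD, cut at about 20% in these data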;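 further: 0% = DMSO wells given NPY plus isoproterenol and 100% = isoproterenol alone without NPY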
Target sequence (P25929 whole entry, looked up): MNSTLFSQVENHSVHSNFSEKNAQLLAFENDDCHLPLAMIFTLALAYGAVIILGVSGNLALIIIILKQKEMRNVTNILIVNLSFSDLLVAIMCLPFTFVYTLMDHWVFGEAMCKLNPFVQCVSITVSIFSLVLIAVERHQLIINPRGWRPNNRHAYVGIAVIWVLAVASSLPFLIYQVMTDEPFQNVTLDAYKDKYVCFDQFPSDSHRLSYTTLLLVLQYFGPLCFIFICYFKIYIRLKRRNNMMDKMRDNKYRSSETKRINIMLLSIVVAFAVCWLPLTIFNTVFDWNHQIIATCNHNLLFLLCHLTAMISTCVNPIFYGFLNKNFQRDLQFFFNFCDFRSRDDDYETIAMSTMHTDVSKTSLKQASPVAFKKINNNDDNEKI
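Test system – HEK293 Y1/CNG channel cell line · Also added – NPY agonist 25 nM, then isoproterenol 1 µM plus Ro 20-1724 25 µM · Compound dosing – one concentration, 3.6 µM, in 0.4% DMSO · Schedule – compound incubation 1 h at room temperature, readout 45 min post-stimulation · Technique – fluorescence, membrane potential probe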
NPY-Y2 PAM-ag: potentiates or activates human NPY-Y2 receptor | P49146 | cells expressing NPY-Y2, potentiator/agonist read-out | activation, % at 3.6 µM | 0.45% of 220,000 active | AID 1359; in the data active means activation above about 27%;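 further: cells stimulated with NPY near EC25 plus isoproterenol at EC100; 0% = vehicle plus submaximal agonist and 100% = vehicle plus saturating agonist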
Target sequence (P49146 whole entry, looked up): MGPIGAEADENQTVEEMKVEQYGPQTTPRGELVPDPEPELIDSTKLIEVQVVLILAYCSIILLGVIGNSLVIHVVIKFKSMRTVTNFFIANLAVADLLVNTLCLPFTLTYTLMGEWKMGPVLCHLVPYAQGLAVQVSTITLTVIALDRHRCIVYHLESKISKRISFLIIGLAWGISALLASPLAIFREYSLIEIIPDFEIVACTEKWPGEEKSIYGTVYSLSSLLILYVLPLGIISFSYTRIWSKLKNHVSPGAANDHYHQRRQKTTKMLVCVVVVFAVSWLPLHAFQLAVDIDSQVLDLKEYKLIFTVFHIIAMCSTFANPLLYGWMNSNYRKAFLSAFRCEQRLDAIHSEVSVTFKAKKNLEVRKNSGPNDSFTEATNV
NPY1 pot ag: human NPY-Y1 potentiation or agonism, primary screen; activation, % at 3.6 µM; NPY-Y1 expressing cells, potentiator/agonist activation; 0.37% of 220,000 active; AID 1304; P25929; in the data active means activation above about 33%, passing the limit was not always enough;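 further: cells stimulated with NPY at EC10 then isoproterenol at EC100; 0% = low agonist plus stimulus and 100% = saturating agonist plus stimulus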
NPY Y2 blocker: NPY-Y2 (human) receptor antagonism; P49146; NPY-Y2 expressing cells, antagonist mode; inhibition, % at 2.7 µM; 0.99% of 140,000 active; AID 793; in the data active means inhibition above about 17%;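 further: 0% = vehicle with agonist challenge and 100% = reference antagonist with challenge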
NPY-Y2 pot conf: human NPY-Y2 potentiation or agonism, confirmation | 20% of 450 active | cell-based NPY-Y2 potentiator/agonist assay | shares compounds with NPY-Y2 PAM-ag | activation, % at 3.6 µM; in the data active means activation above about 33%
NPY-Y1 potentiator: potentiates or activates NPY-Y1, counter-screen for NPY-Y2 hits. shares compounds with NPY-Y2 PAM-ag. Y1 HEK293-CNG cells, membrane potential fluorescence. activation, % at 3.6 µM. 20% of 450 active. AID 1651; in the data active means activation above about 45%;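 further: cells stimulated with submaximal NPY then isoproterenol with phosphodiesterase inhibitor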
NPY-Y1 agonist 2: activates human NPY-Y1, counter-screen for NPY-Y2 potentiators; AID 1702; 37% of 450 active; activation, % at 3.6 µM; shares compounds with NPY-Y2 PAM-ag; HEK293 Y1-CNGC, membrane potential fluorescence, agonism;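 active means activation above the mean of DMSO-only control wells plus 3 SD, cut at about 18% in these data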;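 further: cells stimulated with 1 µM isoproterenol plus the PDE inhibitor Ro 20-1724; 0% = isoproterenol with DMSO and no NPY and 100% = 40 nM NPY; Y1 agonists lower the membrane potential dye signal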
CNGC inhibitor: cyclic nucleotide gated channel inhibition as counter-screen; shares compounds with NPY-Y2 PAM-ag; HEK293-CNG parental, isoproterenol cAMP, membrane potential fluorescence; inhibition, % at 3.6 µM; 32% of 450 active;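 active means inhibition above the control-well mean plus 3 SD of those wells, cut at about 22% in these data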;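 further: 0% = DMSO with isoproterenol and 100% = DMSO without isoproterenol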
NPY-Y2 ag 2: NPY-Y2 agonism, counter-screen for Y2 potentiators. shares compounds with NPY-Y2 PAM-ag. HEK293 Y2/CNGC cells, membrane potential fluorescence, agonist mode. activation, % at 3.6 µM. 56% of 450 active;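 active means activation above the mean of solvent-only control wells plus 3 SD, cut at about 10% in these data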;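 further: cells stimulated by isoproterenol with no NPY added so direct agonism is tested; 0% = DMSO with isoproterenol alone and 100% = NPY at EC100 plus isoproterenol; agonism lowers probe fluorescence through less cAMP and CNG channel opening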
* hit, by the source's call.

Cc1cccc(C)c1OCC(O)CNC(C)(C)C (stereo not given) was read as NPY-Y1 antag 3, NPY-Y2 PAM-ag 41*, NPY1 pot ag 19, NPY Y2 blocker 1, NPY-Y2 pot conf 12, NPY-Y1 potentiator 13, NPY-Y1 agonist 2 9, CNGC inhibitor 12 and NPY-Y2 ag 2 13*.
O=C(N/N=C/c1ccc(Cl)c([N+](=O)[O-])c1)c1cc(-c2ccc3c4c(cccc24)CC3)n[nH]1 was read as NPY-Y2 PAM-ag 45*, NPY1 pot ag 36, NPY-Y2 pot conf 15, NPY-Y1 potentiator 25, NPY-Y1 agonist 2 18*, CNGC inhibitor 12 and NPY-Y2 ag 2 23*.
For Oc1ccccc1-c1nc(NCC2CCCO2)c2ccccc2n1 (stereo not given) the results were NPY-Y1 antag -4, NPY-Y2 PAM-ag 41*, NPY1 pot ag 22, NPY Y2 blocker -1, NPY-Y2 pot conf 37*, NPY-Y1 potentiator 24, NPY-Y1 agonist 2 17, CNGC inhibitor 24* and NPY-Y2 ag 2 19*.
Screening c1ccc(-c2nc(-c3cccs3)[nH]c2-c2ccccc2)cc1 returned NPY-Y1 antag -9, NPY-Y2 PAM-ag 41*, NPY1 pot ag 37, NPY Y2 blocker -2, NPY-Y2 pot conf 28, NPY-Y1 potentiator 46*, NPY-Y1 agonist 2 27*, CNGC inhibitor 26* and NPY-Y2 ag 2 28*.
`Cn1c(=N)n(CC(O)c2ccco2)c2ccccc21` (stereo not given) gave NPY-Y1 antag 8, NPY-Y2 PAM-ag -26, NPY1 pot ag 0 and NPY Y2 blocker 4.
`O=C(Nc1cc(S(=O)(=O)N2CCCCC2)ccc1Cl)c1ccccc1NS(=O)(=O)c1ccc(F)cc1` gave NPY-Y1 antag 6, NPY-Y2 PAM-ag 42*, NPY1 pot ag -59, NPY Y2 blocker 3, NPY-Y2 pot conf 30, NPY-Y1 potentiator 5, NPY-Y1 agonist 2 0, CNGC inhibitor 14 and NPY-Y2 ag 2 19*.
COC(=O)CSc1nnc(-c2ccc(OC)cc2OC)o1 was read as NPY-Y1 antag -5, NPY-Y2 PAM-ag 50*, NPY1 pot ag 5, NPY Y2 blocker 0, NPY-Y2 pot conf 36*, NPY-Y1 potentiator 61*, NPY-Y1 agonist 2 36*, CNGC inhibitor 49* and NPY-Y2 ag 2 25*.
`CC(C)COC(=O)NC1c2ccccc2Oc2ccccc21` gave NPY-Y2 PAM-ag 100*, NPY1 pot ag -38, NPY-Y2 pot conf -17, NPY-Y1 potentiator -33, NPY-Y1 agonist 2 -32, CNGC inhibitor -21 and NPY-Y2 ag 2 -8.
For Cc1ccc(C(=O)n2nc(-n3cccc3)c3c(C)cc(C)nc32)cc1 the results were NPY-Y1 antag -5, NPY-Y2 PAM-ag 57*, NPY1 pot ag 29, NPY-Y2 pot conf 17, NPY-Y1 potentiator 29, NPY-Y1 agonist 2 24*, CNGC inhibitor 3 and NPY-Y2 ag 2 18*.
Screening COCCN1C(=O)C(CC(=O)Nc2ccc(C(C)=O)cc2)SC1=Nc1ccccc1 (stereo not given) returned NPY-Y1 antag -12, NPY-Y2 PAM-ag 43*, NPY1 pot ag 30, NPY Y2 blocker -3, NPY-Y2 pot conf 37*, NPY-Y1 potentiator 49*, NPY-Y1 agonist 2 42*, CNGC inhibitor 34* and NPY-Y2 ag 2 34*.
Screening COc1ccc(NS(=O)(=O)c2cccc(NC(=O)c3ccc(Cl)nc3)c2)cc1 returned NPY-Y1 antag 16, NPY-Y2 PAM-ag 14 and NPY1 pot ag -21.
COc1cc2nc(NCC3CCCO3)n3nc(-c4cccnc4)nc3c2cc1OC (stereo not given) was read as NPY-Y1 antag 3, NPY-Y2 PAM-ag 65*, NPY1 pot ag 15, NPY Y2 blocker -2, NPY-Y2 pot conf -1, NPY-Y1 potentiator 8, NPY-Y1 agonist 2 1, CNGC inhibitor 4 and NPY-Y2 ag 2 9.
`CC1Cc2cc(-c3csc(NC(=O)Cc4cccs4)n3)ccc2N1S(C)(=O)=O` (stereo not given) gave NPY-Y1 antag 15, NPY-Y2 PAM-ag 44*, NPY1 pot ag 14, NPY Y2 blocker 13, NPY-Y2 pot conf 0, NPY-Y1 potentiator -16, NPY-Y1 agonist 2 -29, CNGC inhibitor -18 and NPY-Y2 ag 2 -1.
`CNC[C@H](O)c1ccc(O)c(O)c1` gave NPY-Y1 antag -3, NPY-Y2 PAM-ag 60*, NPY1 pot ag 61, NPY Y2 blocker 1, NPY-Y2 pot conf 59*, NPY-Y1 potentiator 48*, NPY-Y1 agonist 2 71*, CNGC inhibitor 58* and NPY-Y2 ag 2 49*.
`CC(C)c1ccc(CNC(=O)C(=O)NCCCn2ccnc2)cc1` gave NPY-Y1 antag 5, NPY-Y2 PAM-ag 8 and NPY1 pot ag 2.
COc1cccc(N2CCN(Cc3nnnn3C3CCCCC3)CC2)c1 was read as NPY-Y1 antag -1, NPY-Y2 PAM-ag 5 and NPY1 pot ag 16.
For N#C/C(=C\Nc1ccccc1O)c1nc2ccccc2o1 the results were NPY-Y1 antag 2, NPY-Y2 PAM-ag 31*, NPY1 pot ag 15, NPY Y2 blocker 0, NPY-Y2 pot conf 25, NPY-Y1 potentiator 37, NPY-Y1 agonist 2 29*, CNGC inhibitor 34* and NPY-Y2 ag 2 18*.
For CCC(C)N(C)C1CCN(C(=S)Nc2cccc(OC)c2)CC1 (stereo not given) the results were NPY-Y1 antag -2, NPY-Y2 PAM-ag 82*, NPY1 pot ag 0, NPY-Y2 pot conf -3, NPY-Y1 potentiator 3, NPY-Y1 agonist 2 -4, CNGC inhibitor 3 and NPY-Y2 ag 2 8.
For CCOC1=NN(c2ncc(C(F)(F)F)cc2Cl)C(=O)/C1=C/N(C)C the results were NPY-Y1 antag 1, NPY-Y2 PAM-ag 5 and NPY1 pot ag 15.
Screening Cn1c2ccccc2c2cc(C(=O)O)ccc21 returned NPY-Y1 antag 3, NPY-Y2 PAM-ag 3, NPY1 pot ag 10 and NPY Y2 blocker 1.
`CN(C)CCCN(C(=O)CCc1ccccc1)c1nc2c(F)cccc2s1` gave NPY-Y1 antag 12, NPY-Y2 PAM-ag -8, NPY1 pot ag -39 and NPY Y2 blocker 10.
For Cc1cc(C)nc(NC(=O)CSc2nc3ccccc3s2)n1 the results were NPY-Y1 antag 2, NPY-Y2 PAM-ag -1, NPY1 pot ag -23 and NPY Y2 blocker 2.
`Cc1cccc(Cl)c1NC(=O)N1CCCN(c2nc3ccc(Cl)cc3s2)CC1` gave NPY-Y2 PAM-ag 45*, NPY1 pot ag 18, NPY-Y2 pot conf 6, NPY-Y1 potentiator -29, NPY-Y1 agonist 2 -7, CNGC inhibitor -5 and NPY-Y2 ag 2 9.

Bioassay records (PubChem)
